Source: PubChem BioAssay (several laboratories)
An excerpt weighted towards active compounds, which were near 2.6% of everything screened.
SENP7 block = blocks the human protease SENP7; Q9BQF6; recombinant SENP7, Z-RLRGG-aminoluciferin luminescence, 40 min; inhibition, % at 5 µM; 330,000 compounds, 1.5% hits;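 active = inhibition above about 50% at the single test dose, limit read from the data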;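 also: plate controls were DMSO with enzyme for no effect and no enzyme buffer wells for full effect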
Platelet DG rel = platelet dense granule release activity | human platelet-rich plasma, SFLLRN dense granule ATP release, luminescence | inhibition, %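 (compounds screened at 7.5 µM in platelet-rich plasma)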 | 300,000 compounds, 0.22% hits | AID 1663;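 active = mean replicate score, as percent of positive control, at or above 50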
SENP6 inh = SENP6 protease inhibition; 330,000 compounds, 1.8% hits; AID 2599; inhibition, % at 10 µM; Recombinant SENP6 catalytic domain, aminoluciferin luminescence; Q9GZR1;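 active = inhibition above about 50% at the single tested dose, limit read from the data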;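 also: plate controls were DMSO wells with enzyme for no effect and DMSO wells lacking enzyme for full effect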
Target sequence (Q9GZR1 628-1112 limits assumed): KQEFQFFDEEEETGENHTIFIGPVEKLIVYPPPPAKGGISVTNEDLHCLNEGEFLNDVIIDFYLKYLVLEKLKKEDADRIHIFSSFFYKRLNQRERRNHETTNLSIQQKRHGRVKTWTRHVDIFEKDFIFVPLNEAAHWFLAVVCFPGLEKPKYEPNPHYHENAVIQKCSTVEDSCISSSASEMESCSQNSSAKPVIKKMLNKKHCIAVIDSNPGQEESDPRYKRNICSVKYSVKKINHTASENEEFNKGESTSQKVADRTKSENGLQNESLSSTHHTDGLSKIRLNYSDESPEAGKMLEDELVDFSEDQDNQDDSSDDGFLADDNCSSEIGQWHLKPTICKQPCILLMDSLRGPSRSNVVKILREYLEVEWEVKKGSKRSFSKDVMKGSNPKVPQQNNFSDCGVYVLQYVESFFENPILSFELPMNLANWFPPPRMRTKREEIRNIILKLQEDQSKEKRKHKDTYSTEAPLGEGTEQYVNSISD
SENP8 block-1 = SENP8 protease inhibition; Q96LD8; AID 2540; 330,000 compounds, 1.2% hits; inhibition, % at 10 µM; purified SENP8, Z-RLRGG-aminoluciferin cleavage, luminescence; in the data active = inhibition above about 50%
SENP8 block-2 = blocks human SENP8 cleavage of Nedd8 substrate; Q96LD8; recombinant SENP8, Nedd8 substrate fluorescence; inhibition, % at 20 µM; 360,000 compounds, 0.64% hits; AID 602440; in the data active = inhibition mostly above about 40%, no sharp cut-off; inactive = mostly below about 27%
SENP1 inh = blocks the human SENP1 SUMO protease catalytic domain. Q9P0U3. recombinant SENP1 catalytic domain, CyPet-SUMO1-YPet FRET cleavage. inhibition, % at 10 µM. 360,000 compounds, 0.21% hits;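 active = inhibition at least 30% at 10 µM, raw YFP signal under a set limit, fluorescence ratio 0.5 to 1.5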;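 also: 0% = enzyme with DMSO and 100% = no enzyme wells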
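System: Recombinant human SENP1 catalytic domain, His6-tagged | Incubation: Enzyme reaction for 50 min at room temperature, dark | Medium: Tris pH 8 with BME, BSA, NP40 and catalase | Also added: 25 nM SUMO1 FRET substrate | Compound: 10 µM single point, 0.5% DMSO | Measured by: FRET fluorescence in CFP and YFP emission channels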
SENP8 confirm = human SENP8 inhibition, confirmed; AID 488912; Recombinant SENP8, Z-RLRGG-aminoluciferin luminescence, 60 min; 6,200 compounds, 40% hits; inhibition, % at 12.5 µM; shares compounds with SENP7 block;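 active = mean inhibition across replicates above about 50%, limit read from the data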
SENP6 confirm = confirmation of human SENP6 protease inhibitors; shares compounds with SENP7 block; recombinant SENP6, Z-RLRGG-aminoluciferin luminescence; inhibition, % at 12.5 µM; 6,200 compounds, 58% hits
SENP7 conf = human SENP7 inhibition, confirmed. shares compounds with SENP7 block. recombinant SENP7, Z-RLRGG-aminoluciferin luminescence, 40 min. inhibition, % at 12.5 µM. 6,200 compounds, 69% hits. AID 488917
Casp3 select = selectivity test for SENP inhibitors: human caspase-3 inhibition. 6,200 compounds, 60% hits. inhibition, % at 12.5 µM. shares compounds with SENP7 block. purified caspase-3, Z-DEVD-aminoluciferin luminescence, 60 min. AID 488918;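 active = mean inhibition above about 50%, limit read from the data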;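 also: plate controls were enzyme with DMSO for no effect and wells without caspase-3 for full effect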
Luc interf = counter-screen for SENP inhibitors: luminescence interference. inhibition, % at 12.5 µM. Pre-incubated SENP8/Z-RLRGG-aminoluciferin, luciferase luminescence interference. AID 488919. 6,200 compounds, 39% hits. shares compounds with SENP7 block;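 active = mean inhibition above about 50% when retested at one dose, limit read from the data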;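 also: plate controls were DMSO wells with completed reaction for no effect and substrate without enzyme for full effect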
* = called active by the depositor; i = inactive; . = no result given.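 The calls were made as follows, unless noted: active = mean inhibition above about 50% in the one-dose retest (limit read from the data); inactive = the rest.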

SMILES	SENP7 block	Platelet DG rel	SENP6 inh	SENP8 block-1	SENP8 block-2	SENP1 inh	SENP8 confirm	SENP6 confirm	SENP7 conf	Casp3 select	Luc interf
CCOc1ccc(-c2cc(N3C(=O)Nc4ccccc4N3O)on2)cc1	39	-2	54*	18	3	0	44	42	79*	77*	67*
FC(F)(F)c1ccc(CSc2ccccn2)cc1	-5	11	-8	-13	14	0	.	.	.	.	.
Cc1nc2ccc(NS(=O)(=O)c3ccc(F)cc3)cc2s1	-8	3	-7	-10	1	-1	.	.	.	.	.
Oc1cc(NCCc2cccnc2)cc2cccnc12	39	.	72*	48	-158	2	14	49	14	88*	-4
Cc1ccc(NC(=S)Nc2cccc3ccccc23)cc1	17	-21	81*	36	-463	-35	5	-2	2	4	10
O=C(/C=C\Nc1ccc2c(c1)OCO2)c1cccs1	-4	31	-14	94*	-2	-24	-7	100*	104*	98*	35
O=C(CCN1C(=O)S/C(=C/c2ccc(F)cc2)C1=O)Nc1ccc(O)c(C(=O)O)c1	-2	20	4	-2	-268	2	.	.	.	.	.
COc1ccc(-c2cc(C(=O)N3CCOCC3)no2)cc1	55*	1	51*	42	9	2	54*	52*	83*	79*	53*
C/C(=N\Nc1nccnc1Cl)c1ccc(O)c(C)c1	93*	19	54*	31	-29	0	43	48	75*	76*	56*
CCOc1ccc(C(=O)Nc2cc(C)ccn2)cc1	96*	76*	91*	91*	10	0	-12	90*	100*	96*	91*
c1ccc(-c2onc3cc4c(cc23)OCCO4)cc1	76*	31	89*	78*	-183	-158	9	92*	101*	86*	92*
O=C(NC(=S)Nc1ccc2c(c1)OCCO2)c1ccco1	2	-6	22	14	1	0	.	.	.	.	.
CN(C)c1ccc(/C=N/NC(=O)c2ccccc2Cl)cc1	8	-6	11	-4	-146	0	.	.	.	.	.
C/C(=N\NC(=O)c1cc2ccccc2cc1O)c1cccs1	89*	6	93*	86*	-45	25	12	94*	101*	96*	34
CCOc1ccc(C(=O)NCCc2ccccc2)cc1	56*	7	64*	52*	14	-1	59*	60*	82*	80*	34
S=c1[nH]ncn1/N=C/c1ccc(Br)cc1	4	5	20	-8	21	-2	.	.	.	.	.
Cc1cccc(N/C=C(\[N+](=O)[O-])S(=O)(=O)c2ccccc2)c1	9	1	-20	-2	15	0	.	.	.	.	.
Oc1ccccc1C1Nc2cccc3cccc(c23)N1	5	5	30	16	-113	-3	.	.	.	.	.
CC1=NN(c2ccccc2)C(=O)/C1=C/c1c(O)n(-c2ccc(F)c(Cl)c2)[nH]c1=O	-6	17	84*	78*	.	.	5	66*	59*	4	55*
O=C(Nc1nc2ccccc2s1)c1ccc(F)cc1	93*	7	88*	85*	-43	2	2	87*	100*	86*	48
COc1ccc(Cn2c3ccc(OC)cc3c3nc4ccccc4nc32)cc1	-2	-1	-4	-3	13	17	.	.	.	.	.
Cc1ccccc1CNC(=O)c1csc([C@@H]2C[C@H](O)[C@@H](CO)O2)n1	.	.	.	.	10	-1	.	.	.	.	.
COc1cc(NC(=O)C2CCCN2S(=O)(=O)c2ccc3c(c2)CCC(=O)N3)cc(OC)c1 (centres undefined)	-4	.	-10	-4	2	0	.	.	.	.	.
Cc1cc(N2CCN(c3ccc(F)cc3)CC2)nc(-c2ccccc2)n1	0	-7	-15	-3	11	0	.	.	.	.	.
Cc1cc(/C=C2/C(=O)NN(c3ccccc3)C2=O)c(C)n1-c1ccc(O)cc1	44	5	78*	56*	50*	1	3	66*	91*	62*	6
SMILES	SENP7 block	Platelet DG rel	SENP6 inh	SENP8 block-1	SENP8 block-2	SENP1 inh	SENP8 confirm	SENP6 confirm	SENP7 conf	Casp3 select	Luc interf
CCC12CN(C(=O)c3ccco3)CC(CC)(CN(C(=O)c3ccco3)C1)C2=O	4	-4	-14	0	-1	3	.	.	.	.	.
CN1/C(=C/C(=O)c2cccs2)Sc2ccccc21	83*	-6	90*	84*	-284	-29	94*	94*	102*	94*	92*
O=C(NNC(=S)Nc1ccc(Br)cc1)c1ccc(N2CCOCC2)c([N+](=O)[O-])c1	10	13	4	2	22	0	.	.	.	.	.
COc1ccc(-c2cc(=O)c3c(O)c(OC)c(O)cc3o2)cc1	87*	-4	84*	83*	6	0	90*	90*	99*	89*	55*
CCOC(=O)c1cc2ccc3ccccc3c2s1	47	-22	58*	7	-230	3	15	20	54*	23	24
Cc1cc2nc(-c3ccc(NC(=O)C(C)C)cc3)oc2cc1C	70*	2	26	21	i	0	14	14	29	45	17
CCOc1ccc(/C=C2\CCc3ccccc3C2=O)cc1	99*	16	97*	95*	-3	-3	-3	88*	14	34	12
CC(=O)Nc1ccc(-c2csc(NC(=O)C3=COCCO3)n2)cc1	-3	10	-1	-11	-39	2	.	.	.	.	.
CC(C)Oc1ccc(C(=O)NC2CCS(=O)(=O)C2)cc1 (centres undefined)	-4	1	-10	-8	6	1	.	.	.	.	.
Nc1c(-c2ccccc2)cnc2c(-c3ccccc3)cnn12	74*	-1	43	5	i	-1	8	19	50*	55*	2
COc1cccc(C(=O)N=c2sc3c(C)ccc(OC)c3n2C)c1	97*	16	6	68*	-487	1	11	22	9	13	19
O=C(Nc1ccc(Cl)cn1)c1ccccc1F	80*	-4	82*	64*	-3	2	2	71*	93*	85*	42
